Measured values: ChEMBL document CHEMBL4393670 (J Med Chem, 2019)
Calls of active or inactive are those of the source. The calls are words filed in the database; no cut-off is given here. Residues, ends and D or L forms follow the SMILES beside them. *: point of attachment. Cbz = O=C(OCc1ccccc1)*; Boc = CC(C)(C)OC(=O)*; OBn = c1ccc(CO*)cc1; OtBu = CC(C)(C)O*

How the values were obtained:
[1] = target: T1, Proteasome Macropain subunit MB1 (Homo sapiens, UniProt P28074); experiment: Inhibition of 20S proteasome beta5 subunit in human RPMI8226 cell lysate using Suc-LLVY-AMC as substrate pretreated for 1 hr followed by substrate addition and measured at 1 min interval by fluorescence assay; format: subcellular
T1 sequence (P28074 whole entry): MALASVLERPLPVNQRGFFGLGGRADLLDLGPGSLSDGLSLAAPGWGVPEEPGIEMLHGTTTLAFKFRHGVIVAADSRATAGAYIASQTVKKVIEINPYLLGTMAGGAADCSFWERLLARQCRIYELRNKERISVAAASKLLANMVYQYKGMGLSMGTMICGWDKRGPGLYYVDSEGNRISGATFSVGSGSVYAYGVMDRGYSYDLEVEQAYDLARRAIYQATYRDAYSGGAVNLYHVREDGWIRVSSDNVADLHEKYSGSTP

[2] = Selectivity ratio of IC50 for human RPMI8226/Cfzr cells to IC50 for human RPMI8226 cells; format: functional
RPMI-8226 = experiment: Cytotoxicity against human RPMI8226 cells after 72 hrs by CellTiter 96 AQueous one solution cell proliferation assay; format: functional, cell-based; settings: RPMI-8226, 72 h
Method in brief: (§1)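 Cells in RPMI1640 with 10% FBS; H23 plated at 5000, H727, RPMI8226 and the Cfz-resistant subline at 10 000 cells/well. Resistant subline adapted to stepwise Cfz up to 80 nM over ~6 months, kept in 80 nM, then Cfz-free ~1 week before testing.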

[3] = Cytotoxicity against human RPMI8226/Cfzr cells after 72 hrs by CellTiter 96 AQueous one solution cell proliferation assay; format: functional, cell-based; settings: RPMI-8226, 72 h; method in brief: as §1
[4] = Selectivity ratio of IC50 for human NCI-H727 cells to IC50 for human NCI-H23 cells; format: functional
NCI-H23 = experiment: Cytotoxicity against human NCI-H23 cells after 72 hrs by CellTiter 96 AQueous one solution cell proliferation assay; format: functional, cell-based; settings: NCI-H23, 72 h; method in brief: as §1
NCI-H727 [5] = experiment: Cytotoxicity against human NCI-H727 cells after 72 hrs by CellTiter 96 AQueous one solution cell proliferation assay; format: functional, cell-based; settings: NCI-H727, 72 h; method in brief: as §1
[6] = target: T2, Proteasome subunit beta type-9 (Homo sapiens, UniProt P28065); experiment: Inhibition of purified human 20S immunoproteasome beta1 subunit using Ac-Pro-Ala-Leu-AMC as substrate pretreated for 1 hr followed by substrate addition and measured at 1 min interval by fluorescence assay
T2 sequence (P28065 whole entry): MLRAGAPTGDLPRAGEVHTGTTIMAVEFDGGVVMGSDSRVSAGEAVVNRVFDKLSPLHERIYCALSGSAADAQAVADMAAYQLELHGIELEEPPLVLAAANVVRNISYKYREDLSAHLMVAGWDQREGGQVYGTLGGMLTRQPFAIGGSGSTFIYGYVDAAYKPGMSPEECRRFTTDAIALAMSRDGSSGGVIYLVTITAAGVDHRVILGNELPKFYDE

Homo sapiens [7] = organism: Homo sapiens; experiment: Cytotoxicity against human Btz-resistant multiple myeloma cells at 10 uM after 48 hrs by CellTiter Glo luminescent cell viability assay
Homo sapiens [8] = organism: Homo sapiens; experiment: Cytotoxicity against human multiple myeloma cells at 10 uM after 48 hrs by CellTiter Glo luminescent cell viability assay
[9] = target: ATP-dependent translocase ABCB1 (Homo sapiens, UniProt P08183); experiment: Inhibition of P-gp in human RPMI8226/Cfzr cells assessed as potentiation of carfilzomib-induced cytotoxicity at 7.5 uM measured after 72 hrs by CellTiter 96 AQueous one solution cell proliferation assay; format: cell-based
[10] = Stability in Sprague-Dawley rat liver homogenate at 1 uM measured up to 20 mins by LC-MS/MS analysis
[11] = Potency index, ratio of carfilzomib IC50 to test compound IC50 for human RPMI8226/Cfzr cells; format: functional
NCI-H727 [12] = experiment: Potency index, ratio of carfilzomib IC50 to test compound IC50 for human NCI-H727 cells; format: functional
[13] = Half life in patient with relapsed and refractory multiple myeloma; format: ADME; settings: human, in vivo

Sequence of ATP-dependent translocase ABCB1 (P08183 whole entry): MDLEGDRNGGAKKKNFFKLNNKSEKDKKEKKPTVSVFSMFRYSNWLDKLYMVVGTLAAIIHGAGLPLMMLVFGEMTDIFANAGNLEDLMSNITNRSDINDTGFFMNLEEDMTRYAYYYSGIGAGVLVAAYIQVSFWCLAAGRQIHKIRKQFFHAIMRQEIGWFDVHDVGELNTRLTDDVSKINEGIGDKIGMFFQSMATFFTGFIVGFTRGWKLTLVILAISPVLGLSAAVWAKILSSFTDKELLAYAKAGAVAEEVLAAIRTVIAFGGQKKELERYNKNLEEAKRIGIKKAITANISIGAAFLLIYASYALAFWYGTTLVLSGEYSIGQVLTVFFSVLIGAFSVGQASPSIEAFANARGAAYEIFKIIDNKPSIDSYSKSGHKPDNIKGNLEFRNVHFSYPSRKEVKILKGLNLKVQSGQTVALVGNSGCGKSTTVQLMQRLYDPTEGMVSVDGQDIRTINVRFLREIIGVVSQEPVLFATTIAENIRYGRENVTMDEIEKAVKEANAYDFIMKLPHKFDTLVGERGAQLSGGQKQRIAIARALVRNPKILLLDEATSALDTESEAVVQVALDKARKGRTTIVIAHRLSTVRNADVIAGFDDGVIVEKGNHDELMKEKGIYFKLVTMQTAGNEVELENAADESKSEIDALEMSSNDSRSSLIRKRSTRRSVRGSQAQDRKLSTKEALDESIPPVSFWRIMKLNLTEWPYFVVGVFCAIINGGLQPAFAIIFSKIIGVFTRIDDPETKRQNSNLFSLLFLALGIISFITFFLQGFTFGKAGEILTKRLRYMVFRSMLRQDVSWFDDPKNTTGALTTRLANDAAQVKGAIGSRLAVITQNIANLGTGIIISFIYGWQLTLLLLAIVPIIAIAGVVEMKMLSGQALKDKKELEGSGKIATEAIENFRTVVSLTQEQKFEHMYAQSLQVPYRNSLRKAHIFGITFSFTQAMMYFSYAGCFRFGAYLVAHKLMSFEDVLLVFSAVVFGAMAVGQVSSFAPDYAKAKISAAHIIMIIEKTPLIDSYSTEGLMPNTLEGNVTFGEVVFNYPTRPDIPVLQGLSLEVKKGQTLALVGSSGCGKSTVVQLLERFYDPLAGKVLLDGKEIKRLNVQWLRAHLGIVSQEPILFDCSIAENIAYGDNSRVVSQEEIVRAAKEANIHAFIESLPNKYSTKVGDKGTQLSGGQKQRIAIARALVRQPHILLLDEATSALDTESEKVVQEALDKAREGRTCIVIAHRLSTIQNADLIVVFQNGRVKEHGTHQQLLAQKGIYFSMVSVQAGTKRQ

SMILES	IC50 [1]	IC50 [3]	Ratio IC50 [4]	IC50 (NCI-H23)	IC50 (NCI-H727 [5])	other results
COCCOCOC[C@]1(C(=O)[C@H](CC(C)C)NC(=O)[C@H](Cc2ccccc2)NC(=O)[C@H](CC(C)C)NC(=O)[C@H](CCc2ccccc2)NC(=O)CN2CCOCC2)CO1	> 1000 nM	–	–	–	–	–
CC[C@H](C)[C@H](NC(=O)[C@H]([C@@H](C)CC)N(C)C(C)=O)C(=O)N[C@H](C(=O)N[C@@H](CC(C)C)C(=O)[C@@]1(C)CO1)[C@@H](C)O [EPOXOMYCIN]	–	541 nM	–	–	–	Ratio IC50 [2]: 49.2; IC50 (RPMI-8226): 11 nM
CC(=O)N[C@@H](CSC(=O)[C@]1([C@@H](O)C(C)C)NC(=O)[C@H](C)[C@@H]1O)C(=O)O [LACTACYSTIN]	–	–	>19	5230 nM	> 100000 nM	–
CC(C)C[C@H](NC(=O)[C@H](CCc1ccccc1)NC(=O)CN1CCOCC1)C(=O)N[C@@H](Cc1ccccc1)C(=O)N[C@@H](CC(C)C)C(=O)[C@@]1(CO[Si](c2ccccc2)(c2ccccc2)C(C)(C)C)CO1	112 nM	–	–	> 10000 nM	> 10000 nM	–
COC[C@]1(C(=O)[C@H](CC(C)C)NC(=O)[C@H](Cc2ccccc2)NC(=O)[C@H](CC(C)C)NC(=O)[C@H](CCc2ccccc2)NC(=O)CN2CCOCC2)CO1	> 1000 nM	–	–	–	–	–
CCCCCCC(=O)N[C@@H](C)C(=O)N[C@@H](CC(C)C)C(=O)[C@@]1(CO)CO1	1700 nM	310 nM	–	580 nM	690 nM	IC50 [6]: 36 nM
CCCCCCC(=O)N[C@@H](CO)C(=O)N[C@@H](CC(C)C)C(=O)[C@@]1(COCOCCOC)CO1	–	3410 nM	1.3	3400 nM	4490 nM	Ratio IC50 [2]: 1.6; IC50 (RPMI-8226): 2080 nM; Activity (Homo sapiens [7]): Active; Activity (Homo sapiens [8]): Active
CCCCCCC(=O)N[C@@H](C)C(=O)N[C@@H](CC(C)C)C(=O)[C@@]1(CO[Si](C)(C)C(C)(C)C)CO1	> 10000 nM	2140 to 3720 nM	1.5	3370 nM	5210 nM	Ratio IC50 [2]: 1.7; IC50 (RPMI-8226): 2140 nM; Activity (Homo sapiens [7]): Active; Activity (Homo sapiens [8]): Active; IC50 [6]: 140 nM
CC(C)(C)OC(=O)N[C@@H](CC(=O)OCc1ccccc1)C(=O)N[C@@H](CCCCNC(=O)OCc1ccccc1)C(=O)OC(C)(C)C [REVERSIN 121] (Boc-Asp(OBn)-Lys(Cbz)-OtBu)	–	–	–	–	–	inhibition (INH) [9]: Active
CC(C)C[C@H](NC(=O)[C@H](CCc1ccccc1)NC(=O)CN1CCOCC1)C(=O)N[C@@H](Cc1ccccc1)C(=O)N[C@@H](CC(C)C)C(=O)[C@@]1(COS(C)(=O)=O)CO1	8 nM	–	–	311 nM	834 nM	–
CC(C)C[C@H](NC(=O)[C@H](Cc1ccccc1)NC(=O)c1cnccn1)B(O)O [BORTEZOMIB]	–	–	2.5	10 nM	25 nM	–
COCOC[C@]1(C(=O)[C@H](CC(C)C)NC(=O)[C@H](Cc2ccccc2)NC(=O)[C@H](CC(C)C)NC(=O)[C@H](CCc2ccccc2)NC(=O)CN2CCOCC2)CO1	> 1000 nM	–	–	–	–	–
CC(C)C[C@@H](C=O)NC(=O)[C@H](CC(C)C)NC(=O)[C@H](CC(C)C)NC(=O)OCc1ccccc1 [MG-132] (Cbz-Leu-Leu-Leu-aldehyde)	–	–	2	480 nM	980 nM	–
CC(C)C[C@H](NC(=O)[C@H](CCc1ccccc1)NC(=O)CN1CCOCC1)C(=O)N[C@@H](Cc1ccccc1)C(=O)N[C@@H](CC(C)C)C(=O)[C@@]1(CO)CO1	2.1 nM	106 nM	–	29.4 nM	61 nM	Stability [10]: Stable; Ratio IC50 [11]: 3; Ratio IC50 (NCI-H727 [12]): 10; IC50 [6]: 743 nM
CC(C)C[C@H](NC(=O)[C@H](CCc1ccccc1)NC(=O)CN1CCOCC1)C(=O)N[C@@H](Cc1ccccc1)C(=O)N[C@@H](CC(C)C)C(=O)[C@@]1(C)CO1 [CARFILZOMIB]	–	269 to 270 nM	–	18 to 18.3 nM	610 to 611 nM	Stability [10]: Stable; IC50 (RPMI-8226): 7 nM; half-life [13]: < 1 h
